ChEMBL document CHEMBL3769385 (J Med Chem, 2016)
Activity calls are given as the source filed them.

What was measured:
D(3) dopamine receptor = D(3) dopamine receptor (Homo sapiens, UniProt P35462); experiment: Binding affinity to dopamine D3 receptor (unknown origin) by radioligand binding assay
[1] = biological target: 5-hydroxytryptamine receptor 6 (Homo sapiens, UniProt P50406); experiment: Binding affinity to human 5HT6 receptor by radioligand binding assay
[2] = biological target: Beta-2 adrenergic receptor (Homo sapiens, UniProt P07550); experiment: Binding affinity to human beta-2 adrenergic receptor by radioligand binding assay
Chain of Beta-2 adrenergic receptor (P07550 whole entry): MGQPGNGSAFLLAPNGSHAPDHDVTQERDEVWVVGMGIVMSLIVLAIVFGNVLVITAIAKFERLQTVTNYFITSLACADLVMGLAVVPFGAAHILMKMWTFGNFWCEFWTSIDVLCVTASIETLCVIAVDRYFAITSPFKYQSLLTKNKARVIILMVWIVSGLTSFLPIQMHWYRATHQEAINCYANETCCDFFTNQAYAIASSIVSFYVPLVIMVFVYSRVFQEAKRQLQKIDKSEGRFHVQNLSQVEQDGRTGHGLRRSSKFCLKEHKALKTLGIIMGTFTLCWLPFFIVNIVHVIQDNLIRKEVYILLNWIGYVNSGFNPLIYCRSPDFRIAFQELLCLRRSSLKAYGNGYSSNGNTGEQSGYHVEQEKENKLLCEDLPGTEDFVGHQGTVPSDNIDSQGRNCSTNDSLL

D(4) dopamine receptor = biological target: T1, D(4) dopamine receptor (Homo sapiens, UniProt P21917); experiment: Binding affinity to human dopamine D4 receptor by radioligand binding assay
T1 sequence (P21917 whole entry): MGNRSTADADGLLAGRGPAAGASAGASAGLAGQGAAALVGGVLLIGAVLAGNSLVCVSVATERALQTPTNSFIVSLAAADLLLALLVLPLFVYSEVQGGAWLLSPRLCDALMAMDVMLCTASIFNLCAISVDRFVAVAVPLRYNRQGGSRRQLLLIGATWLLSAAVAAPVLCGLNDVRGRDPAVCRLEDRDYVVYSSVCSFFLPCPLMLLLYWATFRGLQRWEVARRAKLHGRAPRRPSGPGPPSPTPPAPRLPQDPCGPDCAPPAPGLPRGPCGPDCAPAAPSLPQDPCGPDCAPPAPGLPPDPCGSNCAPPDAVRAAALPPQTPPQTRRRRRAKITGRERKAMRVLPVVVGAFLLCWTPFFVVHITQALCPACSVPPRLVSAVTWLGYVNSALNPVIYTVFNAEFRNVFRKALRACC

D(2) dopamine receptor = D(2) dopamine receptor (Homo sapiens, UniProt P14416); experiment: Binding affinity to human dopamine D2 receptor by radioligand binding assay
Chain of D(2) dopamine receptor (P14416 whole entry): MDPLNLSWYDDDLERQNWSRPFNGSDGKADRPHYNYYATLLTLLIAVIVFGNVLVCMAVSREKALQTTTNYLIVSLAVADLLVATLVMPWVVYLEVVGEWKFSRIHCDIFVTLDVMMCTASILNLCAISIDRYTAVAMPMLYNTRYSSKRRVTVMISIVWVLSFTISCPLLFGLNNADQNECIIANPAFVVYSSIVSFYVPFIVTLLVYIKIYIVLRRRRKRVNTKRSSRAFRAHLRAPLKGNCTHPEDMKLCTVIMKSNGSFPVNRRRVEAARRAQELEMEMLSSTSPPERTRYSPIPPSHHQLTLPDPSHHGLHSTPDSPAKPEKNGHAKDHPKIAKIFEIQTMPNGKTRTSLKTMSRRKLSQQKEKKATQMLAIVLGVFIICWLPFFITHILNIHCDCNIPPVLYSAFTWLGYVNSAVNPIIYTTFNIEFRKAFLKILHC

[3] = biological target: 5-hydroxytryptamine receptor 7 (Homo sapiens, UniProt P34969); experiment: Binding affinity to human 5HT7 receptor by radioligand binding assay
Chain of 5-hydroxytryptamine receptor 7 (P34969 whole entry): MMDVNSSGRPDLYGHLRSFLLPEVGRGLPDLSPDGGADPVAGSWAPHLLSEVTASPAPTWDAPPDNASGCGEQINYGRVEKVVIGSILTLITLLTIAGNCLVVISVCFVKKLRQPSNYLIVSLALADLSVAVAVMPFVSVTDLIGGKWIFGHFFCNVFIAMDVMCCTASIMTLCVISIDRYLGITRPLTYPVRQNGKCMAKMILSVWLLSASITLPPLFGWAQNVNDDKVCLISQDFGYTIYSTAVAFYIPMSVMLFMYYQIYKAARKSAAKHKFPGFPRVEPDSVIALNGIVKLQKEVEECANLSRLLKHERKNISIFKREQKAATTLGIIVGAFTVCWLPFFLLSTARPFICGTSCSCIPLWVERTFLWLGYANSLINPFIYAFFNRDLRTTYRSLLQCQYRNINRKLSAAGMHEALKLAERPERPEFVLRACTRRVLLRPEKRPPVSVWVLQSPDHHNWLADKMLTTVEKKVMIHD

[4] = biological target: T2, Muscarinic acetylcholine receptor M5 (Homo sapiens, UniProt P08912); experiment: Binding affinity to human muscarinic acetylcholine M5 receptor by radioligand binding assay
T2 sequence (P08912 whole entry): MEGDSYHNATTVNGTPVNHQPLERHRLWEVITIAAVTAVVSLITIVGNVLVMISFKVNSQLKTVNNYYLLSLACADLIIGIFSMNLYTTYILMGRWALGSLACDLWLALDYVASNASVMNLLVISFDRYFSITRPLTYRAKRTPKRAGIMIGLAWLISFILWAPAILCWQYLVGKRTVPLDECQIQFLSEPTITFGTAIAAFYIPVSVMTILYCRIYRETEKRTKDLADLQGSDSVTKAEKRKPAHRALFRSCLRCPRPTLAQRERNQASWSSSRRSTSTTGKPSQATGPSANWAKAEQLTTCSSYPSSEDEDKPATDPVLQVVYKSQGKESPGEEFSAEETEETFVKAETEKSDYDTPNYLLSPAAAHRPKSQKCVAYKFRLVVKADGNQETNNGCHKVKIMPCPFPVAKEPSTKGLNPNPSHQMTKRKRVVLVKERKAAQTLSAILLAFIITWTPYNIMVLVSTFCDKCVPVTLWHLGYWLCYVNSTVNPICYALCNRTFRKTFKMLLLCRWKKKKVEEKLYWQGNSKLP

Histamine H2 receptor = Histamine H2 receptor (Homo sapiens, UniProt P25021); experiment: Binding affinity to histamine H2 receptor (unknown origin) by radioligand binding assay
Chain of Histamine H2 receptor (P25021 whole entry): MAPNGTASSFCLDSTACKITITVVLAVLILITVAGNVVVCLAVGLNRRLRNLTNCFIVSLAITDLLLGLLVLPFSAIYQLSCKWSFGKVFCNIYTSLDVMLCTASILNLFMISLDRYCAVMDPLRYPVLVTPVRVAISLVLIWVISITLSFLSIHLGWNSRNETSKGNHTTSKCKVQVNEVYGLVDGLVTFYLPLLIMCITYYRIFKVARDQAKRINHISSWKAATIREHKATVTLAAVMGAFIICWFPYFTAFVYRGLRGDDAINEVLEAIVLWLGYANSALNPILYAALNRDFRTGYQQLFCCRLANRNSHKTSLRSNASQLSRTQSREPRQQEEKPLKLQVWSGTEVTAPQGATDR

[5] = biological target: Sodium-dependent serotonin transporter (Homo sapiens, UniProt P31645); experiment: Binding affinity to human SERT by radioligand binding assay
Chain of Sodium-dependent serotonin transporter (P31645 whole entry): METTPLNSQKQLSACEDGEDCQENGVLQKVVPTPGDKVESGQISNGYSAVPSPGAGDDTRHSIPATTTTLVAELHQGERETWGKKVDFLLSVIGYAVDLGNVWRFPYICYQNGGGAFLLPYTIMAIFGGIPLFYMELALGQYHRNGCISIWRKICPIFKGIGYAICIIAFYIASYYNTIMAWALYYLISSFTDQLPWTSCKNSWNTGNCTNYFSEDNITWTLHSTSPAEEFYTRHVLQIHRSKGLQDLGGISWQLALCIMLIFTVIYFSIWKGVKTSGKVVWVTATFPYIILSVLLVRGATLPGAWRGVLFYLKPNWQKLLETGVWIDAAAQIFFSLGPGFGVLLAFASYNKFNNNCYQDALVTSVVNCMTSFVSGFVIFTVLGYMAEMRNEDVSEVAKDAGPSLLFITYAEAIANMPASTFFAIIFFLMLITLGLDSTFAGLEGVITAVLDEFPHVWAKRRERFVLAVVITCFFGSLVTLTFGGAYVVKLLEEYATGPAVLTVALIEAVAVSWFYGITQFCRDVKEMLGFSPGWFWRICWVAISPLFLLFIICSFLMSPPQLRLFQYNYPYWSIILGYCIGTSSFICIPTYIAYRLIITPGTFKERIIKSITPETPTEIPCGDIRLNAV

Mus musculus [6] = experiment: Cataleptic activity in C57BL/6J mouse at 0.01 to 30 mg/kg, ip measured after 60 mins; assay type: ADME, organism-based; conditions: in vivo, 1 h
[7] = biological target: T3, 5-hydroxytryptamine receptor 1A (Homo sapiens, UniProt P08908); experiment: Binding affinity to human 5HT1A receptor by radioligand binding assay
T3 sequence (P08908 whole entry): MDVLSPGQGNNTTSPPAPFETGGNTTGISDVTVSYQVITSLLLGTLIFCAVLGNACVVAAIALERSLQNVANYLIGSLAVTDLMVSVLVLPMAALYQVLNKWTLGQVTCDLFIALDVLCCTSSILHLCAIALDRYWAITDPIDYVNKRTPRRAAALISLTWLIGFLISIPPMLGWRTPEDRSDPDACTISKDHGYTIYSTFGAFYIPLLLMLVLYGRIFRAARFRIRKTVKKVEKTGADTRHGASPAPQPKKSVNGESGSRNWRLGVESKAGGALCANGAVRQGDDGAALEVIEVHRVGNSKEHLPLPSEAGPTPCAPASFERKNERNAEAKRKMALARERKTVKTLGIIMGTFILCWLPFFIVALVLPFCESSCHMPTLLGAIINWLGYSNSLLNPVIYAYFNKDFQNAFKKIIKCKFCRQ

[8] = biological target: T4, Alpha-2A adrenergic receptor (Homo sapiens, UniProt P08913); experiment: Binding affinity to human alpha-2A adrenergic receptor by radioligand binding assay
T4 sequence (P08913 whole entry): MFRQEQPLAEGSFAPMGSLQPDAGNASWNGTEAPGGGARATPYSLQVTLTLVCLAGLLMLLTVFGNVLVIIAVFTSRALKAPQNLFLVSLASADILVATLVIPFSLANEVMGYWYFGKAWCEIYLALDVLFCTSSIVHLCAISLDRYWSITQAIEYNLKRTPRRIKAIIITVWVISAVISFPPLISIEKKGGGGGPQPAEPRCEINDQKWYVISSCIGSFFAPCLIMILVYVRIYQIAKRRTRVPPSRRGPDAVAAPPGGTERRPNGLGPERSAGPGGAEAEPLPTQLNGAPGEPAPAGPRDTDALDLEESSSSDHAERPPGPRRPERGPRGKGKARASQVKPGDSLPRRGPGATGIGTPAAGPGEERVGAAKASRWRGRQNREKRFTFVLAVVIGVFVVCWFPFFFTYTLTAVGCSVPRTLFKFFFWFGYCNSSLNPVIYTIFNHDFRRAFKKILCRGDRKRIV

[9] = Binding affinity to sigma 2 receptor (unknown origin) by radioligand binding assay; set-up: species or system Homo sapiens
[10] = biological target: T5, Alpha-2C adrenergic receptor (Homo sapiens, UniProt P18825); experiment: Binding affinity to human alpha-2C adrenergic receptor by radioligand binding assay
T5 sequence (P18825 whole entry): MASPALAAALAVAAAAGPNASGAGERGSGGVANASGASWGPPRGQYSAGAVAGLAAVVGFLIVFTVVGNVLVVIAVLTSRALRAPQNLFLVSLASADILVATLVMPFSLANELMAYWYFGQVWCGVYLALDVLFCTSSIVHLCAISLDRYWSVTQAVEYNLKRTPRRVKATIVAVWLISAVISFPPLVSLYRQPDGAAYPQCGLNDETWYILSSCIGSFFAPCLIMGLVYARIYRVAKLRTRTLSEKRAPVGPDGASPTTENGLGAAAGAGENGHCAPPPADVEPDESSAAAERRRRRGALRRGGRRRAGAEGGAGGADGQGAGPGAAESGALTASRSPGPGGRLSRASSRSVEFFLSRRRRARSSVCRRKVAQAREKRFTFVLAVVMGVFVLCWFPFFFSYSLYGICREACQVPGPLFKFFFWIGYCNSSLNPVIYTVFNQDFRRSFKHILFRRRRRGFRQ

Mus musculus [11] = experiment: Attenuation of novel object recognition memory in wild type mouse assessed as decrease in preference for novel object at 1 mg/kg, ip administered for 30 mins measured for 3 days; assay type: functional, organism-based
Method in brief: (§1)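 Three daily 5-min trials: empty-chamber acclimation, two identical objects, then 24 h later one familiar plus one novel object (long-term memory). Sessions video-recorded; time spent investigating objects scored at training and testing.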

Mus musculus [12] = experiment: Cognitive enhancing effect in NR1-KD mouse hypoglutamatergic model of schizophrenia assessed as reduction in duration of object exploration during testing at 0.5 to 1 mg/kg, ip administered for 30 mins measured for 3 days relative to wild type mouse; assay type: functional, organism-based; method in brief: as §1
Mus musculus [13] = experiment: Increase in AMPH-disrupted 4 to 12 dB prepulse inhibition in C57BL/6J mouse at 2 mg/kg administered for 10 mins followed by AMPH challenge; assay type: functional, organism-based
Method in brief: (§2)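 Adult male C57BL/6 mice, n = 8–11/group, given vehicle or 0.5–4 mg/kg, then vehicle or 3 mg/kg amphetamine 10 min later. After 10 min acclimation in a startle chamber, 42 trials were run: 18 pulse-only (120 dB), 18 prepulse-pulse (4, 8, 12 dB prepulses) and 6 null. Peak startle (arbitrary units) was taken within 65 ms of pulse onset.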

Mus musculus [14] = experiment: Cognitive enhancing effect in NR1-KD mouse hypoglutamatergic model of schizophrenia assessed as reduction in duration of object exploration during training at 0.5 to 1 mg/kg, ip administered for 30 mins measured for 3 days relative to wild type mouse; assay type: functional, organism-based; method in brief: as §1
Mus musculus [15] = experiment: Reduction in 120 dB acoustic stimulus-induced pulse-only response in C57BL/6J mouse at 0.5 to 2 mg/kg dose followed by AMPH challenge; assay type: functional, organism-based; method in brief: as §2
Mus musculus [16] = experiment: Cognitive enhancing effect in NR1-KD mouse hypoglutamatergic model of schizophrenia at 0.5 to 1 mg/kg, ip administered for 30 mins measured for 3 days by novel object recognition memory test; assay type: functional, organism-based; method in brief: as §1
Mus musculus [17] = experiment: Suppression of AMPH-stimulated hyperlocomotion in C57BL/6J mouse assessed as reduction in distance travelled in open field at 2 mg/kg, ip administered for 15 mins followed by AMPH challenge measured after 105 mins; assay type: functional, organism-based
Method in brief: (§3)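 Mice, n = 7–10/treatment, injected with vehicle or 2–30 mg/kg and placed in an open field monitored by infrared beams. After 15 min baseline, they were given vehicle or 3 mg/kg d-amphetamine and recorded for a further 105 min. Distance travelled was taken in 5-min bins or as a cumulative value over 15 min baseline plus 75 min post-amphetamine.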

Mus musculus [18] = experiment: Restoration of AMPH-disrupted 4 to 12 dB prepulse inhibition in C57BL/6J mouse at 0.5 to 1 mg/kg, ip administered for 10 mins followed by AMPH challenge; assay type: functional, organism-based; method in brief: as §2
Mus musculus [19] = experiment: Effect on 120 dB acoustic stimulus-induced pulse-only response in C57BL/6J mouse at 4 mg/kg, ip administered for 10 mins followed by AMPH challenge; assay type: functional, organism-based; method in brief: as §2
Mus musculus [20] = experiment: Suppression of AMPH-stimulated hyperlocomotion in C57BL/6J mouse assessed as reduction in distance travelled in open field at 5 to 30 mg/kg, ip administered for 15 mins followed by AMPH challenge measured after 105 mins; assay type: functional, organism-based; method in brief: as §3
Mus musculus [21] = experiment: Increase in AMPH-disrupted 4 to 12 dB prepulse inhibition in C57BL/6J mouse at 4 mg/kg, ip administered for 10 mins followed by AMPH challenge; assay type: functional, organism-based; method in brief: as §2
Mus musculus [22] = experiment: Effect on 120 dB acoustic stimulus-induced pulse-only response in C57BL/6J mouse at 4 mg/kg, ip administered for 10 mins; assay type: functional, organism-based; method in brief: as §2
[23] = biological target: 5-hydroxytryptamine receptor 2B (Homo sapiens, UniProt P41595); experiment: Agonist activity at recombinant human 5HT2B receptor expressed in Flp-In-293 cells assessed as calcium flux at 10 uM by FLIPR assay relative to 5-HT; assay type: functional, cell-based
Chain of 5-hydroxytryptamine receptor 2B (P41595 whole entry): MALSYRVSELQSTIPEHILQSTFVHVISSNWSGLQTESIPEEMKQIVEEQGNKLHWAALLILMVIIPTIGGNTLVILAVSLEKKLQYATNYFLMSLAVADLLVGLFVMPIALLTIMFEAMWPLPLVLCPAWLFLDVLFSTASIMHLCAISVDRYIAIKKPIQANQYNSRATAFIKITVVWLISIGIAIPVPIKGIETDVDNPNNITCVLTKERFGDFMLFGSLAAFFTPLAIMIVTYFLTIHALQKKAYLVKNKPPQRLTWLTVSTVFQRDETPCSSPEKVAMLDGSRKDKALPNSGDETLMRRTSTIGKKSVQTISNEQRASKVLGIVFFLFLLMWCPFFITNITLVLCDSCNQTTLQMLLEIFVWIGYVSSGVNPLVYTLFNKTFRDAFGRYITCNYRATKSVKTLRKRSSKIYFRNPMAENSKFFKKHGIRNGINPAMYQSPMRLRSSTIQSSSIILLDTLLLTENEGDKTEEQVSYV

Mus musculus [24] = experiment: Cataleptic activity in ip dosed C57BL/6J mouse measured after 60 mins; assay type: organism-based; conditions: in vivo, 1 h
Method in brief: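 Male C57BL/6J mice, n = 8–10/treatment/time-point, front paws placed on a 2.5 mm horizontal bar with rear paws on the bench, tested at baseline and then injected with vehicle, haloperidol (0.01–10 mg/kg) or test agent (0.01–30 mg/kg). Separate groups were scored at 60 min as time until paw removal, with a 60 s cut-off.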

Chain of 5-hydroxytryptamine receptor 6 (P50406 whole entry): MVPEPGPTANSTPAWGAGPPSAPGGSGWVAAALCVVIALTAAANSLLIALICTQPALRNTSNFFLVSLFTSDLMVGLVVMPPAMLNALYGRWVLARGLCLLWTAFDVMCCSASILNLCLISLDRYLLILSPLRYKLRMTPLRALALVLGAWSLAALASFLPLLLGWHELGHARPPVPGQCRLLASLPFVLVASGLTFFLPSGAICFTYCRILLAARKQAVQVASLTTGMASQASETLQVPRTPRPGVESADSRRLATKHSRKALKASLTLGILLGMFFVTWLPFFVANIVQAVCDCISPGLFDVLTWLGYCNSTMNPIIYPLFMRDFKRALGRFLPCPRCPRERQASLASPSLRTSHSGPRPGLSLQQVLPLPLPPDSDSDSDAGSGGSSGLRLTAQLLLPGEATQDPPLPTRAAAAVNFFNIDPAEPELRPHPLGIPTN
Chain of D(3) dopamine receptor (P35462 whole entry): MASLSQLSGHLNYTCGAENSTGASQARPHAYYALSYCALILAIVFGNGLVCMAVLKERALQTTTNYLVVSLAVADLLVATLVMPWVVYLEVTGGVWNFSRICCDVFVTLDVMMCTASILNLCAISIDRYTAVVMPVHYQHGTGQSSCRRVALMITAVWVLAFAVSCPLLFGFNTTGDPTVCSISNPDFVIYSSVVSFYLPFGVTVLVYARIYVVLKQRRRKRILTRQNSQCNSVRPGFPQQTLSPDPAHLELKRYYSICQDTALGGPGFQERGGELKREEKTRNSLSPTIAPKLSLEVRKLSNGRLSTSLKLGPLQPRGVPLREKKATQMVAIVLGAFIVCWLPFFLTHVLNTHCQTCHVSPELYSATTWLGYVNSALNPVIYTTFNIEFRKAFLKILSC

C=CCOc1cc(F)c(F)cc1C1CC1CN.Cl (single isomer, unassigned; (+))
Ki (D(3) dopamine receptor; read-out: Ki): 201 nM
Ki (D(3) dopamine receptor; read-out: pKi (converted)): 195 nM
Ki ([1]; read-out: Ki): 111 nM
Ki ([1]; read-out: pKi (converted)): 115 nM
Ki [2]: 807 nM
Ki (D(4) dopamine receptor): 1680 nM
Ki (D(2) dopamine receptor): 4.9 µM
Ki ([3]; read-out: Ki): 1270 nM
Ki ([3]; read-out: pKi (converted)): 1020 nM
Ki [4]: 2840 nM
Ki (Histamine H2 receptor): 3.39 µM
Ki [5]: 1260 nM
Activity (Mus musculus [6]): Non-toxic
Ki ([7]; read-out: Ki): 750 nM
Ki ([7]; read-out: pKi (converted)): 933 nM
Ki ([8]; read-out: Ki): 661 nM
Ki ([8]; read-out: pKi (converted)): 166 nM
Ki [9]: 2110 nM
pKi [9]: 5.68
Ki [10]: 278 nM

C=CCOc1cc(F)c(F)cc1C1CC1CN (single isomer, unassigned; (+))
Activity (Mus musculus [11]): Active
Activity (Mus musculus [12]): Active
Activity (Mus musculus [13]): Active
Activity (Mus musculus [14]): Active
Activity (Mus musculus [15]): Active
Activity (Mus musculus [16]): Active
Activity (Mus musculus [17]): inactive
Activity (Mus musculus [18]): Active
Activity (Mus musculus [19]): inactive
Activity (Mus musculus [20]): Dose-dependent effect
Activity (Mus musculus [21]): inactive
Activity (Mus musculus [22]): inactive

C=CCOc1cc(F)c(F)cc1C1CC1CN (single isomer, unassigned; (-))
Emax [23]: < 15%

O=C(CCCN1CCC(O)(c2ccc(Cl)cc2)CC1)c1ccc(F)cc1 [HALOPERIDOL]
Activity (Mus musculus [24]): Dose-dependent effect
